Results reported in PMC6203112 (International Journal of Chronic Obstructive Pulmonary …, 2018).

Test: Study 1 Part 2: adverse events after multiple OD doses via SDDPI
Format: in vivo, human
Outline: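 In Study 1 Part 2, healthy men were randomized to five parallel, dose-escalating cohorts. Each received test compound (100–1,600 µg) or matching placebo once daily for 7 days via a capsule-based single-dose dry-powder inhaler. AEs and investigator-assessed relation to study medication were recorded. Results are number (%) of subjects in the safety population (randomized, at least one dose).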

SMILES: CS(=O)(=O)Nc1ccc(C(=O)O[C@@H](Cc2c(Cl)c[n+]([O-])cc2Cl)c2ccc(OC(F)F)c(OCC3CC3)c2)cc1OCC1CC1 [CHF6001]
- AE leading to withdrawal (100 µg OD 7 days, N=8): 0 Number (%) of subjects
- At least one AE (100 µg OD 7 days, N=8): 3 (37.5) Number (%) of subjects
- At least one SAE (100 µg OD 7 days, N=8): 0 Number (%) of subjects
- Back pain (AE) (100 µg OD 7 days, N=8): 0 Number (%) of subjects
- Diarrhea (AE considered related to study medication) (100 µg OD 7 days, N=8): 0 Number (%) of subjects
- Flatulence (AE considered related to study medication) (100 µg OD 7 days, N=8): 0 Number (%) of subjects
- Headache (AE considered related to study medication) (100 µg OD 7 days, N=8): 0 Number (%) of subjects
- Headache (AE) (100 µg OD 7 days, N=8): 0 Number (%) of subjects
- Nausea (AE considered related to study medication) (100 µg OD 7 days, N=8): 0 Number (%) of subjects
- Parosmia (AE considered related to study medication) (100 µg OD 7 days, N=8): 0 Number (%) of subjects
- Severe AE (100 µg OD 7 days, N=8): 0 Number (%) of subjects
- AE considered related to study medication (300 µg OD 7 days, N=8): 0 Number (%) of subjects
- AE leading to death (300 µg OD 7 days, N=8): 0 Number (%) of subjects
- AE leading to withdrawal (300 µg OD 7 days, N=8): 0 Number (%) of subjects
- At least one AE (300 µg OD 7 days, N=8): 2 (25.0) Number (%) of subjects
- At least one SAE (300 µg OD 7 days, N=8): 0 Number (%) of subjects
- Back pain (AE) (300 µg OD 7 days, N=8): 0 Number (%) of subjects
- Diarrhea (AE considered related to study medication) (300 µg OD 7 days, N=8): 0 Number (%) of subjects
- Flatulence (AE considered related to study medication) (300 µg OD 7 days, N=8): 0 Number (%) of subjects
- Headache (AE considered related to study medication) (300 µg OD 7 days, N=8): 0 Number (%) of subjects
- Headache (AE) (300 µg OD 7 days, N=8): 0 Number (%) of subjects
- Nausea (AE considered related to study medication) (300 µg OD 7 days, N=8): 0 Number (%) of subjects
- Parosmia (AE considered related to study medication) (300 µg OD 7 days, N=8): 0 Number (%) of subjects
- Severe AE (300 µg OD 7 days, N=8): 0 Number (%) of subjects
- AE considered related to study medication (600 µg OD 7 days, N=9): 0 Number (%) of subjects
- AE leading to death (600 µg OD 7 days, N=9): 0 Number (%) of subjects
- AE leading to withdrawal (600 µg OD 7 days, N=9): 0 Number (%) of subjects
- At least one AE (600 µg OD 7 days, N=9): 5 (55.6) Number (%) of subjects
- At least one SAE (600 µg OD 7 days, N=9): 0 Number (%) of subjects
- Back pain (AE) (600 µg OD 7 days, N=9): 0 Number (%) of subjects
- Diarrhea (AE considered related to study medication) (600 µg OD 7 days, N=9): 0 Number (%) of subjects
- Flatulence (AE considered related to study medication) (600 µg OD 7 days, N=9): 0 Number (%) of subjects
- Headache (AE considered related to study medication) (600 µg OD 7 days, N=9): 0 Number (%) of subjects
- Headache (AE) (600 µg OD 7 days, N=9): 2 (22.2) Number (%) of subjects
- Nausea (AE considered related to study medication) (600 µg OD 7 days, N=9): 0 Number (%) of subjects
- Parosmia (AE considered related to study medication) (600 µg OD 7 days, N=9): 0 Number (%) of subjects
- Severe AE (600 µg OD 7 days, N=9): 0 Number (%) of subjects
- AE considered related to study medication (1,200 µg OD 7 days, N=9): 0 Number (%) of subjects
- AE leading to death (1,200 µg OD 7 days, N=9): 0 Number (%) of subjects
- AE leading to withdrawal (1,200 µg OD 7 days, N=9): 0 Number (%) of subjects
- At least one AE (1,200 µg OD 7 days, N=9): 2 (22.2) Number (%) of subjects
- At least one SAE (1,200 µg OD 7 days, N=9): 0 Number (%) of subjects
- Back pain (AE) (1,200 µg OD 7 days, N=9): 0 Number (%) of subjects
- Diarrhea (AE considered related to study medication) (1,200 µg OD 7 days, N=9): 0 Number (%) of subjects
- Flatulence (AE considered related to study medication) (1,200 µg OD 7 days, N=9): 0 Number (%) of subjects
- Headache (AE considered related to study medication) (1,200 µg OD 7 days, N=9): 0 Number (%) of subjects
- Headache (AE) (1,200 µg OD 7 days, N=9): 0 Number (%) of subjects
- Nausea (AE considered related to study medication) (1,200 µg OD 7 days, N=9): 0 Number (%) of subjects
- Parosmia (AE considered related to study medication) (1,200 µg OD 7 days, N=9): 0 Number (%) of subjects
- Severe AE (1,200 µg OD 7 days, N=9): 0 Number (%) of subjects
- AE considered related to study medication (1,600 µg OD 7 days, N=7): 0 Number (%) of subjects
- AE leading to death (1,600 µg OD 7 days, N=7): 0 Number (%) of subjects
- AE leading to withdrawal (1,600 µg OD 7 days, N=7): 0 Number (%) of subjects
- At least one AE (1,600 µg OD 7 days, N=7): 3 (42.9) Number (%) of subjects
- At least one SAE (1,600 µg OD 7 days, N=7): 0 Number (%) of subjects
- Back pain (AE) (1,600 µg OD 7 days, N=7): 0 Number (%) of subjects
- Diarrhea (AE considered related to study medication) (1,600 µg OD 7 days, N=7): 0 Number (%) of subjects
- Flatulence (AE considered related to study medication) (1,600 µg OD 7 days, N=7): 0 Number (%) of subjects
- Headache (AE considered related to study medication) (1,600 µg OD 7 days, N=7): 0 Number (%) of subjects
- Headache (AE) (1,600 µg OD 7 days, N=7): 0 Number (%) of subjects
- Nausea (AE considered related to study medication) (1,600 µg OD 7 days, N=7): 0 Number (%) of subjects
- Parosmia (AE considered related to study medication) (1,600 µg OD 7 days, N=7): 0 Number (%) of subjects
- Severe AE (1,600 µg OD 7 days, N=7): 0 Number (%) of subjects
